Laboratory results taken from ChEMBL document CHEMBL1150169, “Fatty acid synthase inhibitors from plants: isolation, structure elucidation, and SAR studies” (J Nat Prod, 2002).
In brackets after ≈: the same amount, converted by molar mass.

Assays:
[1] = system: Candida albicans; experiment: Antifungal activity against Candida albicans ATCC 90028; assay type: functional, organism-based
[2] = Inhibition of Saccharomyces cerevisiae fatty acid synthase
In short: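 Yeast FAS semipurified by 50% ammonium sulfate precipitation of lysate (pH 6.6 phosphate, EDTA, DTT, protease inhibitors), dialyzed, and diluted to 250 mOD/min/mL. Samples preincubated with enzyme 30 min at room temperature, then mixed 1:1 with mix of 1 mM malonyl CoA and NADPH, 40 µM acetyl CoA, and 2 mM DTT. A340 read kinetically; rate over initial 2 min. IC50 from dose-response curves.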

[3] = system: Cryptococcus neoformans; experiment: Antifungal activity against Cryptococcus neoformans ATCC 90113; assay type: functional, organism-based

| Compound | IC50 [1] [µg/mL] | IC50 [2] [µg/mL] | IC50 [3] [µg/mL] |
| --- | --- | --- | --- |
| Cc1c(-c2ccccc2)oc2c(C(=O)O)cccc2c1=O | > 50 | > 50 | > 50 |
| COc1ccc(-c2cc(=O)c3c(O)cc(O)cc3o2)cc1-c1c(OC)cc(O)c2c(=O)cc(-c3ccc(O)cc3)oc12 | > 50 | 49 (≈ 86.5 µM) | > 50 |
| O=c1c(-c2ccc(O)cc2)coc2cc(O)c(O)cc12 | > 50 | 50 (≈ 185 µM) | > 50 |
| O=c1cc(-c2ccc(Cl)cc2)oc2ccc(Br)cc12 | > 50 | > 50 | > 50 |
| C=C(C)C(O)Cc1c(O)ccc(C(=O)/C=C/c2ccc(O)cc2)c1O (stereo unspecified) | 20 (≈ 58.8 µM) | 46 (≈ 135 µM) | 50 (≈ 147 µM) |
| CC1(C)CC[C@]2(C(=O)O)CC[C@]3(C)C(=CC[C@@H]4[C@@]5(C)C[C@@H](O)[C@H](O)[C@@](C)(COC(=O)c6cc(O)c(O)c(O)c6)[C@@H]5[C@H](O)C[C@]43C)[C@@H]2C1 | > 50 | > 50 | > 50 |
| O=Cc1cc(-c2coc3cc(O)cc(O)c3c2=O)ccc1O | > 50 | 2.3 (≈ 7.71 µM) | > 50 |
| Cc1ccc2oc(-c3ccc(Cl)cc3)cc(=O)c2c1 | > 50 | > 50 | > 50 |
| O=c1cc(-c2ccc(Cl)cc2)oc2c(Br)cc(Br)cc12 | > 50 | > 50 | > 50 |
| O=c1cc(-c2ccccc2)oc2c(Br)cc(Br)cc12 | > 50 | > 50 | > 50 |
| COc1cc2c(=O)oc3c(OC)c(O[C@@H]4O[C@H](CO)[C@@H](O)[C@H](O)[C@H]4O)cc4c(=O)oc(c1OC)c2c34 | > 50 | > 50 | > 50 |
| O=C1c2c(O)cc(O)cc2OC(c2ccc(O)cc2O)C1O (stereo unspecified) | > 50 | > 50 | > 50 |
| Cc1cc2oc(-c3ccccc3)cc(=O)c2cc1Cl | > 50 | > 50 | > 50 |
| COc1cc(O)c(C(=O)CCc2ccccc2)c(O)c1 | > 50 | > 50 | > 50 |
| O=C1c2c(O)cc(O)c(C3C(=O)c4c(O)cc(O)cc4OC3c3ccc(O)cc3)c2OC(c2ccc(O)c(O)c2)C1O (stereo unspecified) | > 50 | 23 (≈ 40 µM) | > 50 |
| C=C(C)C(O)Cc1cc(-c2coc3cc(O)cc(O)c3c2=O)ccc1O (stereo unspecified) | > 50 | > 50 | > 50 |
| O=C1c2c(O)cc(O)cc2OC(c2ccc(O)cc2)C1c1c(O)cc(O)c2c(=O)cc(-c3ccc(O)c(O)c3)oc12 (stereo unspecified) | > 50 | 30 (≈ 53.9 µM) | > 50 |
| Oc1cc(O)c2c(c1)O[C@H](c1ccc(O)c(O)c1)[C@H](O)C2 [(-)-EPICATECHIN] | > 50 | > 50 | > 50 |
| CC1(C)C=Cc2c(cc3occ(-c4ccc(O)cc4)c(=O)c3c2O)O1 [ALPINUMISOFLAVONE] | > 50 | > 50 | > 50 |
| O=C1c2c(O)cc(O)cc2OC1(O)Cc1cc(O)c(O)c(O)c1 (stereo unspecified) [AMARANOL A] | > 50 | > 50 | > 50 |
| COc1c(O)cc(CC2(O)Oc3cc(O)cc(O)c3C2=O)cc1O (stereo unspecified) [AMARONOL B] | > 50 | > 50 | > 50 |
| O=c1cc(-c2ccc(O)c(-c3c(O)cc(O)c4c(=O)cc(-c5ccc(O)cc5)oc34)c2)oc2cc(O)cc(O)c12 [AMENTOFLAVONE] | > 50 | 7 (≈ 13 µM) | > 50 |
| O=c1cc(-c2ccc(O)cc2)oc2cc(O)cc(O)c12 [APIGENIN] | > 50 | 37.5 (≈ 139 µM) | 20 (≈ 74 µM) |
| CC1(C)CC[C@]2(C(=O)O)CC[C@]3(C)C(=CC[C@@H]4[C@@]5(C)C[C@@H](O)[C@H](O)[C@@](C)(CO)[C@@H]5CC[C@]43C)[C@@H]2C1 [ARJUNOLIC ACID] | > 50 | 27.5 (≈ 56.3 µM) | 20 (≈ 40.9 µM) |
| COc1cc(O)c(C(=O)CCc2ccc(O)cc2)c(O)c1 [ASEBOGENIN] | > 50 | > 50 | > 50 |
| COc1cc2oc(-c3ccccc3)cc(=O)c2c(OC)c1OC [BAICALEIN TRIMETHYL ETHER] | > 50 | > 50 | > 50 |

| Compound | IC50 [1] [µg/mL] | IC50 [2] [µg/mL] | IC50 [3] [µg/mL] |
| --- | --- | --- | --- |
| O=c1cc(-c2ccccc2)oc2cc(O)c(O)c(O)c12 [BAICALEIN] | 6 (≈ 22.2 µM) | 25 (≈ 92.5 µM) | > 50 |
| O=C(O)[C@H]1O[C@@H](Oc2cc3oc(-c4ccccc4)cc(=O)c3c(O)c2O)[C@H](O)[C@@H](O)[C@@H]1O [BAICALIN] | > 50 | > 50 | > 50 |
| C=C(C)[C@@H]1CC[C@]2(C(=O)O)CC[C@]3(C)[C@H](CC[C@@H]4[C@@]5(C)CC[C@H](O)C(C)(C)[C@@H]5CC[C@]43C)[C@@H]12 [BETULINIC ACID] | > 50 | > 50 | > 50 |
| COc1ccc(-c2coc3cc(O)cc(O)c3c2=O)cc1 [BIOCHANIN] | > 50 | > 50 | > 50 |
| C/C=C/C/C=C/CCC(=O)[C@H]1O[C@H]1C(N)=O [CERULENIN] | 0.4 (≈ 1.79 µM) | 0.15 (≈ 0.672 µM) | 0.15 (≈ 0.672 µM) |
| O=C(O)C[C@@H]1C(=O)O[C@H]2[C@@H]3OC(=O)c4cc(O)c(O)c(O)c4-c4c(cc(O)c(O)c4O)C(=O)OC[C@H]2O[C@@H](OC(=O)c2cc(O)c(O)c(O)c2)[C@@H]3OC(=O)c2cc(O)c(O)c3c2[C@H]1[C@H](O)C(=O)O3 [CHEBULAGIC ACID] | > 50 | > 50 | > 50 |
| O=C(O)C[C@H]1C(=O)O[C@H]2[C@H](OC(=O)c3cc(O)c(O)c(O)c3)[C@@H](OC(=O)c3cc(O)c(O)c4c3[C@H]1[C@H](O)C(=O)O4)[C@H](OC(=O)c1cc(O)c(O)c(O)c1)O[C@@H]2COC(=O)c1cc(O)c(O)c(O)c1 [CHEBULINIC ACID] | > 50 | > 50 | > 50 |
| CC1(C)CC[C@]2(C(=O)O[C@@H]3O[C@H](CO)[C@@H](O)[C@H](O)[C@H]3O)CC[C@]3(C)C(=CC[C@@H]4[C@@]5(C)C[C@@H](O)[C@H](O)[C@@](C)(CO)[C@@H]5[C@H](O)C[C@]43C)[C@@H]2C1 [CHEBULOSIDE II] | > 50 | > 50 | > 50 |
| O=c1oc2c(O)c(O)cc3c(=O)oc4c(O)c(O)cc1c4c23 [ELLAGIC ACID] | > 50 | 20 (≈ 66.2 µM) | 5.5 (≈ 18.2 µM) |
| C[C@@H]1O[C@@H](Oc2cc3c(=O)oc4c(O)c(O)cc5c(=O)oc(c2O)c3c45)[C@H](O)[C@H](O)[C@H]1O [ESCHWEILENOL C] | > 50 | 7.5 (≈ 16.7 µM) | > 50 |
| O=c1c(O)c(-c2ccc(O)c(O)c2)oc2cc(O)ccc12 [FISETIN] | > 50 | > 50 | > 50 |
| O=C1CC(c2ccccc2)Oc2ccccc21 (stereo unspecified) [FLAVANONE] | > 50 | > 50 | > 50 |
| COc1ccc(-c2coc3cc(O)c(O)cc3c2=O)cc1 [FORMONETIN] | > 50 | 50 (≈ 176 µM) | > 50 |
| O=c1c(O)c(-c2ccccc2)oc2cc(O)cc(O)c12 [GALANGIN] | > 50 | > 50 | > 50 |
| COc1cc(-c2cc(=O)c3c(O)c(OC)c(OC)c(OC)c3o2)cc(OC)c1OC [GARDENIN] | > 50 | > 50 | > 50 |
| O=c1c(-c2ccc(O)cc2)coc2cc(O)cc(O)c12 [GENISTEIN] | > 50 | > 50 | > 50 |
| CC(C)=CCc1c(O)ccc(C(=O)/C=C/c2ccc(O)cc2)c1O [ISOBAVACHALCONE] | 2 (≈ 6.17 µM) | > 50 | 45 (≈ 139 µM) |
| O=c1c(O)c(-c2ccc(O)cc2)oc2cc(O)cc(O)c12 [KAEMPFEROL] | > 50 | 50 (≈ 175 µM) | > 50 |
| O=c1cc(-c2ccc(O)c(O)c2)oc2cc(O)cc(O)c12 [LUTEOLIN] | > 50 | 9 (≈ 31.4 µM) | > 50 |
| O=c1c(O)c(-c2cc(O)c(O)c(O)c2)oc2cc(O)cc(O)c12 [MYRICETIN] | > 50 | 15 (≈ 47.1 µM) | > 50 |
| O=C1C[C@@H](c2ccc(O)cc2)Oc2cc(O)cc(O)c21 [NARINGENIN] | > 50 | > 50 | > 50 |
| COc1c(O[C@@H]2O[C@H](CO)[C@@H](O)[C@H](O)[C@H]2O)cc2c(=O)oc3c4c(cc5c(=O)oc1c2c35)OCO4 [NYSSOSIDE] | > 50 | > 50 | > 50 |
| O=c1c(-c2ccc(O)c(O)c2)coc2cc(O)cc(O)c12 [OROBOL] | > 50 | > 50 | > 50 |
| O=C(OC[C@H]1O[C@@H](OC(=O)c2cc(O)c(O)c(O)c2)[C@H](OC(=O)c2cc(O)c(O)c(O)c2)[C@@H](OC(=O)c2cc(O)c(O)c(O)c2)[C@@H]1OC(=O)c1cc(O)c(O)c(O)c1)c1cc(O)c(O)c(O)c1 [PENTAGALLOYL GLUCOSE] | > 50 | 2.8 (≈ 2.98 µM) | > 50 |
| O=c1c(O)c(-c2ccc(O)c(O)c2)oc2cc(O)cc(O)c12 [QUERCETIN] | > 50 | 12 (≈ 39.7 µM) | > 50 |
| C[C@@H]1O[C@@H](OC[C@H]2O[C@@H](Oc3c(-c4ccc(O)c(O)c4)oc4cc(O)cc(O)c4c3=O)[C@H](O)[C@@H](O)[C@@H]2O)[C@H](O)[C@H](O)[C@H]1O [RUTIN] | > 50 | > 50 | 30 (≈ 49.1 µM) |
